In ChEMBL document CHEMBL1154716, “Synthesis of some new S-triazine based chalcones and their derivatives as potent antimicrobial agents” (2010):
In brackets after ≈: the same amount, converted by molar mass. Activity calls are given as the source filed them. The rule behind the calls is not given here.

Tests used:
Bacillus cereus [1] = assay: Antimicrobial activity against Bacillus cereus after 24 hrs by microdilution technique; assay type: functional
Procedure, shortened: (§1)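 Broth microdilution in LB medium. Inoculum is 1.0 × 10^4 cfu per well, from a saline-adjusted suspension of 1.0 × 10^5 cfu/ml. Compounds are dissolved in DMSO. Incubated 24 h at 28 C. MIC is the lowest concentration with no visible growth under a binocular microscope. MBC is read by subculture into fresh broth for 72 h, with no growth taken as 99.5% kill. OD is read at 655 nm.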

Escherichia coli [2] = assay: Antimicrobial activity against Escherichia coli at 1 umol/spot after 18 hrs by TLC-bioautographic method; assay type: functional
Procedure, shortened: (§2)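 TLC bioautography. Samples are spotted on silica gel TLC plates, then sprayed with bacteria (1.0 × 10^5 cfu/ml) in tryptic soy broth. Plates are incubated 18 h at 37 C and sprayed with 3% aqueous p-iodonitrotetrazolium violet. After a further 3 h, growth is stopped with 70% EtOH. White zones on a pink background are scored as inhibition-zone diameter with standard errors.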

Bacillus cereus [3] = assay: Antimicrobial activity against Bacillus cereus at 1 umol/spot after 18 hrs by TLC-bioautographic method; assay type: functional; procedure, shortened: as §2
Staphylococcus aureus [4] = assay: Antimicrobial activity against Staphylococcus aureus at 1 umol/spot after 18 hrs by TLC-bioautographic method; assay type: functional; procedure, shortened: as §2
Micrococcus flavus [5] = assay: Antimicrobial activity against Micrococcus flavus at 1 umol/spot after 18 hrs by TLC-bioautographic method; assay type: functional; procedure, shortened: as §2
Escherichia coli [6] = assay: Antimicrobial activity against Escherichia coli at 10 ug/disk after 24 hrs by disk diffusion assay; assay type: functional
Procedure, shortened: (§3)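 Disc diffusion on 4 mm filter discs. Bacteria are grown overnight in LB at 28 C, then adjusted in saline to 1.0 × 10^5 cfu/ml. The suspension is mixed into top agar over peptone agar plates. Plates are incubated 24 h at 28 C, and growth-inhibition zone diameter is measured. Streptomycin and ampicillin controls are applied from a 1 mg/ml stock. Tests are done in duplicate.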

Escherichia coli [7] = assay: Antimicrobial activity against Escherichia coli at 1 umol/disk after 24 hrs by disk diffusion assay; assay type: functional; procedure, shortened: as §3
Listeria monocytogenes [8] = assay: Antimicrobial activity against Listeria monocytogenes at 10 ug/disk after 24 hrs by disk diffusion assay; assay type: functional; procedure, shortened: as §3
Pseudomonas aeruginosa [9] = assay: Antimicrobial activity against Pseudomonas aeruginosa at 1 umol/disk after 24 hrs by disk diffusion assay; assay type: functional; procedure, shortened: as §3
Pseudomonas aeruginosa [10] = assay: Antimicrobial activity against Pseudomonas aeruginosa at 10 ug/disk after 24 hrs by disk diffusion assay; assay type: functional; procedure, shortened: as §3
Salmonella typhimurium [11] = assay: Antimicrobial activity against Salmonella Typhimurium at 1 umol/spot after 18 hrs by TLC-bioautographic method; assay type: functional, Salmonella enterica subsp. enterica serovar Typhimurium; procedure, shortened: as §2
Pseudomonas aeruginosa [12] = assay: Antimicrobial activity against Pseudomonas aeruginosa at 1 umol/spot after 18 hrs by TLC-bioautographic method; assay type: functional; procedure, shortened: as §2
Listeria monocytogenes [13] = assay: Antimicrobial activity against Listeria monocytogenes after 24 hrs by microdilution technique; assay type: functional; procedure, shortened: as §1
Staphylococcus aureus [14] = assay: Antimicrobial activity against Staphylococcus aureus after 24 hrs by microdilution technique; assay type: functional; procedure, shortened: as §1
Enterobacter cloacae [15] = assay: Antimicrobial activity against Enterobacter cloacae at 1 umol/spot after 18 hrs by TLC-bioautographic method; assay type: functional; procedure, shortened: as §2
Enterobacter cloacae [16] = assay: Antimicrobial activity against Enterobacter cloacae at 1 umol/disk after 24 hrs by disk diffusion assay; assay type: functional; procedure, shortened: as §3
Staphylococcus aureus [17] = assay: Antimicrobial activity against Staphylococcus aureus at 1 umol/disk after 24 hrs by disk diffusion assay; assay type: functional; procedure, shortened: as §3
Salmonella typhimurium [18] = assay: Antimicrobial activity against Salmonella Typhimurium after 24 hrs by microdilution technique; assay type: functional, Salmonella enterica subsp. enterica serovar Typhimurium; conditions: Salmonella enterica; procedure, shortened: as §1
Bacillus cereus [19] = assay: Antimicrobial activity against Bacillus cereus at 1 umol/disk after 24 hrs by disk diffusion assay; assay type: functional; procedure, shortened: as §3
Salmonella typhimurium [20] = assay: Antimicrobial activity against Salmonella Typhimurium at 1 umol/disk after 24 hrs by disk diffusion assay; assay type: functional, organism-based; conditions: Salmonella enterica subsp. enterica serovar Typhimurium; procedure, shortened: as §3
Bacillus cereus [21] = assay: Antimicrobial activity against Bacillus cereus at 10 ug/disk after 24 hrs by disk diffusion assay; assay type: functional; procedure, shortened: as §3
Enterobacter cloacae [22] = assay: Antimicrobial activity against Enterobacter cloacae after 24 hrs by microdilution technique; assay type: functional; procedure, shortened: as §1
Enterobacter cloacae [23] = assay: Antimicrobial activity against Enterobacter cloacae at 10 ug/disk after 24 hrs by disk diffusion assay; assay type: functional; procedure, shortened: as §3
Escherichia coli [24] = assay: Antimicrobial activity against Escherichia coli after 24 hrs by microdilution technique; assay type: functional; procedure, shortened: as §1
Micrococcus flavus [25] = assay: Antimicrobial activity against Micrococcus flavus at 1 umol/disk after 24 hrs by disk diffusion assay; assay type: functional; procedure, shortened: as §3
Listeria monocytogenes [26] = assay: Antimicrobial activity against Listeria monocytogenes at 1 umol/disk after 24 hrs by disk diffusion assay; assay type: functional; procedure, shortened: as §3
Micrococcus flavus [27] = assay: Antimicrobial activity against Micrococcus flavus after 24 hrs by microdilution technique; assay type: functional; procedure, shortened: as §1
Pseudomonas aeruginosa [28] = assay: Antimicrobial activity against Pseudomonas aeruginosa after 24 hrs by microdilution technique; assay type: functional; procedure, shortened: as §1
Micrococcus flavus [29] = assay: Antimicrobial activity against Micrococcus flavus at 10 ug/disk after 24 hrs by disk diffusion assay; assay type: functional; procedure, shortened: as §3
Listeria monocytogenes [30] = assay: Antimicrobial activity against Listeria monocytogenes at 1 umol/spot after 18 hrs by TLC-bioautographic method; assay type: functional; procedure, shortened: as §2
Salmonella typhimurium [31] = assay: Antimicrobial activity against Salmonella Typhimurium at 10 ug/disk after 24 hrs by disk diffusion assay; assay type: functional, organism-based; conditions: Salmonella enterica subsp. enterica serovar Typhimurium; procedure, shortened: as §3
Staphylococcus aureus [32] = assay: Antimicrobial activity against Staphylococcus aureus at 10 ug/disk after 24 hrs by disk diffusion assay; assay type: functional; procedure, shortened: as §3

| SMILES | MBC (Bacillus cereus [1]) | MIC (Bacillus cereus [1]) | inhibition zone (IZ) (Escherichia coli [2]) | inhibition zone (IZ) (Bacillus cereus [3]) | inhibition zone (IZ) (Staphylococcus aureus [4]) | inhibition zone (IZ) (Micrococcus flavus [5]) | inhibition zone (IZ) (Escherichia coli [7]) | inhibition zone (IZ) (Listeria monocytogenes [8]) | inhibition zone (IZ) (Pseudomonas aeruginosa [9]) | inhibition zone (IZ) (Pseudomonas aeruginosa [10]) | inhibition zone (IZ) (Salmonella typhimurium [11]) | inhibition zone (IZ) (Pseudomonas aeruginosa [12]) | MBC (Listeria monocytogenes [13]) | MIC (Listeria monocytogenes [13]) | MBC (Staphylococcus aureus [14]) | MIC (Staphylococcus aureus [14]) | inhibition zone (IZ) (Enterobacter cloacae [15]) | inhibition zone (IZ) (Enterobacter cloacae [16]) | inhibition zone (IZ) (Staphylococcus aureus [17]) | MBC (Salmonella typhimurium [18]) | further results |
| --- | --- | --- | --- | --- | --- | --- | --- | --- | --- | --- | --- | --- | --- | --- | --- | --- | --- | --- | --- | --- | --- |
| O=C(/C=C/c1ccc(Cl)cc1)c1ccc(Nc2nc(Nc3ccccc3)nc(Nc3ccccc3)n2)cc1 | 386 µM (≈ 200 µg/mL) | 193 µM (≈ 100 µg/mL) | inactive | inactive | inactive | 0.07 millimeter | inactive | inactive | inactive | inactive | 0.09 millimeter | inactive | 772 µM (≈ 401 µg/mL) | 386 µM (≈ 200 µg/mL) | 772 µM (≈ 401 µg/mL) | 386 µM (≈ 200 µg/mL) | 0.08 millimeter | inactive | inactive | 772 µM (≈ 401 µg/mL) | inhibition zone (IZ) (Escherichia coli [6]): inactive; MIC (Salmonella typhimurium [18]): 386 µM (≈ 200 µg/mL); inhibition zone (IZ) (Bacillus cereus [19]): inactive; inhibition zone (IZ) (Salmonella typhimurium [20]): inactive; inhibition zone (IZ) (Bacillus cereus [21]): inactive; MBC (Enterobacter cloacae [22]): 386 µM (≈ 200 µg/mL); MIC (Enterobacter cloacae [22]): 193 µM (≈ 100 µg/mL); inhibition zone (IZ) (Enterobacter cloacae [23]): inactive; MBC (Escherichia coli [24]): 772 µM (≈ 401 µg/mL); MIC (Escherichia coli [24]): 772 µM (≈ 401 µg/mL); inhibition zone (IZ) (Micrococcus flavus [25]): inactive; inhibition zone (IZ) (Listeria monocytogenes [26]): inactive; MBC (Micrococcus flavus [27]): 386 µM (≈ 200 µg/mL); MIC (Micrococcus flavus [27]): 193 µM (≈ 100 µg/mL); MBC (Pseudomonas aeruginosa [28]): 772 µM (≈ 401 µg/mL); MIC (Pseudomonas aeruginosa [28]): 386 µM (≈ 200 µg/mL); inhibition zone (IZ) (Micrococcus flavus [29]): inactive; inhibition zone (IZ) (Listeria monocytogenes [30]): 0.07 millimeter; inhibition zone (IZ) (Salmonella typhimurium [31]): inactive; inhibition zone (IZ) (Staphylococcus aureus [32]): inactive |
| N#Cc1c(-c2ccc(Cl)cc2)cc(-c2ccc(Nc3nc(Nc4ccccc4)nc(Nc4ccccc4)n3)cc2)nc1N | 344 µM (≈ 200 µg/mL) | 172 µM (≈ 100 µg/mL) | 0.09 millimeter | inactive | inactive | 0.07 millimeter | 0.04 millimeter | inactive | inactive | inactive | 0.08 millimeter | 0.09 millimeter | 688 µM (≈ 400 µg/mL) | 688 µM (≈ 400 µg/mL) | 344 µM (≈ 200 µg/mL) | 172 µM (≈ 100 µg/mL) | 0.08 millimeter | inactive | inactive | 344 µM (≈ 200 µg/mL) | zone of inhibition at 10 µg/disc (Escherichia coli [6]; read-out: IZ): 7 mm; MIC (Salmonella typhimurium [18]): 172 µM (≈ 100 µg/mL); inhibition zone (IZ) (Bacillus cereus [19]): inactive; inhibition zone (IZ) (Salmonella typhimurium [20]): inactive; inhibition zone (IZ) (Bacillus cereus [21]): inactive; MBC (Enterobacter cloacae [22]): 344 µM (≈ 200 µg/mL); MIC (Enterobacter cloacae [22]): 172 µM (≈ 100 µg/mL); inhibition zone (IZ) (Enterobacter cloacae [23]): inactive; MBC (Escherichia coli [24]): 344 µM (≈ 200 µg/mL); MIC (Escherichia coli [24]): 172 µM (≈ 100 µg/mL); inhibition zone (IZ) (Micrococcus flavus [25]): 0.04 millimeter; inhibition zone (IZ) (Listeria monocytogenes [26]): inactive; MBC (Micrococcus flavus [27]): 344 µM (≈ 200 µg/mL); MIC (Micrococcus flavus [27]): 172 µM (≈ 100 µg/mL); MBC (Pseudomonas aeruginosa [28]): 688 µM (≈ 400 µg/mL); MIC (Pseudomonas aeruginosa [28]): 688 µM (≈ 400 µg/mL); zone of inhibition at 10 µg/disc (Micrococcus flavus [29]; read-out: IZ): 7 mm; inhibition zone (IZ) (Listeria monocytogenes [30]): 0.08 millimeter; inhibition zone (IZ) (Salmonella typhimurium [31]): inactive; inhibition zone (IZ) (Staphylococcus aureus [32]): inactive |
| N#Cc1c(-c2ccco2)cc(-c2ccc(Nc3nc(Nc4ccccc4)nc(Nc4ccccc4)n3)cc2)nc1N | 186 µM (≈ 100 µg/mL) | 93 µM (≈ 50 µg/mL) | inactive | inactive | inactive | inactive | inactive | inactive | inactive | inactive | 0.07 millimeter | inactive | 744 µM (≈ 400 µg/mL) | 372 µM (≈ 200 µg/mL) | 372 µM (≈ 200 µg/mL) | 186 µM (≈ 100 µg/mL) | 0.09 millimeter | inactive | 0.03 | 372 µM (≈ 200 µg/mL) | inhibition zone (IZ) (Escherichia coli [6]): inactive; MIC (Salmonella typhimurium [18]): 186 µM (≈ 100 µg/mL); inhibition zone (IZ) (Bacillus cereus [19]): inactive; inhibition zone (IZ) (Salmonella typhimurium [20]): inactive; inhibition zone (IZ) (Bacillus cereus [21]): inactive; MBC (Enterobacter cloacae [22]): 372 µM (≈ 200 µg/mL); MIC (Enterobacter cloacae [22]): 186 µM (≈ 100 µg/mL); inhibition zone (IZ) (Enterobacter cloacae [23]): inactive; MBC (Escherichia coli [24]): 186 µM (≈ 100 µg/mL); MIC (Escherichia coli [24]): 93 µM (≈ 50 µg/mL); inhibition zone (IZ) (Micrococcus flavus [25]): inactive; inhibition zone (IZ) (Listeria monocytogenes [26]): inactive; MBC (Micrococcus flavus [27]): 186 µM (≈ 100 µg/mL); MIC (Micrococcus flavus [27]): 93 µM (≈ 50 µg/mL); MBC (Pseudomonas aeruginosa [28]): 744 µM (≈ 400 µg/mL); MIC (Pseudomonas aeruginosa [28]): 372 µM (≈ 200 µg/mL); inhibition zone (IZ) (Micrococcus flavus [29]): inactive; inhibition zone (IZ) (Listeria monocytogenes [30]): 0.08 millimeter; inhibition zone (IZ) (Salmonella typhimurium [31]): inactive; zone of inhibition at 10 µg/disc (Staphylococcus aureus [32]; read-out: IZ): 6 mm |
